Assay outcomes deposited in PubChem BioAssay by several laboratories.
Wee1 stabilizer = Wee1 degradation inhibitors, primary screen, cell-based, HeLa, Wee1K328M-luciferase, luminescence. AID 1321, 2008. Wee1-like protein kinase (Homo sapiens), P30291. actives 1.2% (n = 220,000). reporter increase, % at 5 µM. HeLa Luc-Wee1K328M stability; 100% = proteasome inhibitor MG132 effect;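 active = activation above the mean of all tested compounds plus 3 SD, set per screening run, cut at about 8.8% in these data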;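 also: cells exposed to compound for 20 h before luminescence read; 0% = DMSO alone and 100% = MG132 at 30 µM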
Target sequence (P30291 whole entry K328M): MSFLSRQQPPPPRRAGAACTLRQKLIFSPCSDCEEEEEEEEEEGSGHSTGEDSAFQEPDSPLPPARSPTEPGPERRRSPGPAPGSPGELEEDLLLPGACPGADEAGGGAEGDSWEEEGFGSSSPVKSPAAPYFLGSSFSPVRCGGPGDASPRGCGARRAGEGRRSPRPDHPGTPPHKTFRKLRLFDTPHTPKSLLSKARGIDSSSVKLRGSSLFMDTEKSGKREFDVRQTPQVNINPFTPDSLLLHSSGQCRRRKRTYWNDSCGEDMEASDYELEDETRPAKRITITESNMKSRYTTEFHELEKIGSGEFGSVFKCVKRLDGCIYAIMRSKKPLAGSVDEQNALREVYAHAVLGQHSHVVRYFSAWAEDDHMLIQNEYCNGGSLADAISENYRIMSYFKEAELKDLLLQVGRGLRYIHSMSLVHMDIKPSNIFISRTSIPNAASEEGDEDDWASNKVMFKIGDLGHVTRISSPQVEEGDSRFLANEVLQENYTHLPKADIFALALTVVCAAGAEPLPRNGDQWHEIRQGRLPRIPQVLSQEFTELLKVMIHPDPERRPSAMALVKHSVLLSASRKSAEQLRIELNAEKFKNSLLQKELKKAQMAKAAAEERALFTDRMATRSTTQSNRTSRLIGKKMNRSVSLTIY
RBBP9 inhibitor = human RBBP9 inhibitors, primary screen, biochemical, fluorescence polarization, FP-Rh probe, HTS; inhibition, % at 7.94 µM; AID 1515, 2009; actives 0.2% (n = 220,000); recombinant RBBP9;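 active = inhibition above the campaign mean of all tested compounds plus 3 SD, cut at about 14% in these data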;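 also: plate controls were DMSO wells with RBBP9 for no effect and wells lacking RBBP9 protein for full effect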
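System: RBBP9 protein | Quantity: 2.5 µM RBBP9 dispensing solution, before mixing | Reagent: FP-Rh probe, 375 nM dispensing solution | Timing: Enzyme-compound preincubation 30 min, then probe labeling 45 min, 25 °C | Measured by: Fluorescence polarization | Read-out: % inhibition | Replication: One well per compound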
TNF necrop inh = inhibitors of TNF-alpha triggered necroptosis, primary screen, cell-based, Jurkat FADD-/-, single concentration; Jurkat FADD-/- TNF necroptosis rescue, ATP luminescence, 24 h; 0 = TNF only, 100 = no-TNF cells; activation (protection from cell death), % at 10 µM; actives 0.068% (n = 220,000); AID 463075, 2010;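 active = activation, meaning protection from cell death, of at least 50% relative to plate controls; inactive = activation below 50%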;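 also: necroptosis triggered by 40 ng/mL TNF-alpha added together with compound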
PfM18AAP inh = PfM18AAP inhibitors, malaria aminopeptidase, primary screen, biochemical, QFRET, recombinant enzyme; inhibition, % at 7.35 µM; M18 aspartyl aminopeptidase (Plasmodium falciparum 3D7); actives 1.2% (n = 290,000); H-Glu-NHMec fluorogenic cleavage; AID 1822, 2009;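 active = inhibition above the campaign mean inhibition over all tested compounds plus 3 SD, cut at about 28% in these data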;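 also: 0% = plate median of test compound wells and 100% = 2 mM ZnCl2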
p97 ATPase inh = inhibitors of human p97 ATPase, primary screen, biochemical | inhibition, % at 8 µM | actives 0.42% (n = 220,000) | recombinant p97 ATPase, Kinase-Glo ATP luminescence, 3 h | Transitional endoplasmic reticulum ATPase (Homo sapiens), P55072; in the data active = inhibition above about 15%;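 also: 0% = DMSO vehicle and 100% = wells lacking enzyme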
zVAD death inh = inhibitors of zVAD-triggered necroptosis, primary screen, L929 cells; L929 zVAD necroptosis rescue, ATP luminescence, 24 h; with zVAD 60 µM; viability rescue, % at 10 µM; actives 0.38% (n = 220,000);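 active = activation, scaled between plate controls, above about 75%, limit read from the data; inactive = activation under that limit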;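 also: 0% = zVAD with DMSO and 100% = DMSO alone without zVAD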
Wee1 degr conf = Wee1 degradation inhibitors, confirmation, cell-based, HeLa, Wee1K328M-luciferase, luminescence, triplicate; shares compounds with Wee1 stabilizer; HeLa Luc-Wee1K328M degradation; vehicle 0%, proteasome-blocked wells 100%; activation, % at 5 µM; actives 4% (n = 1,100); AID 1410, 2008; in the data active = activation above about 8.9%
Numbers without * were called inactive; / = no result given. Compounds with a hit are over-represented: about 2.7% of the library has one in this group of screens.

SMILES	Wee1 stabilizer	RBBP9 inhibitor	TNF necrop inh	PfM18AAP inh	p97 ATPase inh	zVAD death inh	Wee1 degr conf
O=C(O)CCCn1cc(NC(=O)c2cccc(F)c2)cn1	13*	9	0	-10	3	-1	0
CN(C)C1(CNC(=S)Nc2ccccc2C(F)(F)F)CCCCC1	-1	6	1	5	0	-1	/
S=C(NCCN1CCOCC1)Nc1cccc(Cl)c1	15*	-7	-4	2	-4	0	-1
Cc1c(Cl)c(C(=O)N2CCCCCC2)nn1C	/	/	/	-3	/	/	/
O=C(O)c1ccc2c(c1)C(=O)N(CCc1c[nH]c3ccccc13)C2=O	/	/	/	1	/	/	/
O=C(Nc1ccccc1)C1=C[C@H](c2ccc(Br)cc2)C[C@H](OCc2ccc(CO)cc2)O1	11*	-14	4	1	1	0	5
COc1ccc(-c2noc(CSc3nc(-c4ccccc4)cc(=O)[nH]3)n2)cc1OC	14*	0	-1	-2	2	1	0
Cc1ccc(S(=O)(=O)N2CCC(C(=O)N3CC(C)OC(C)C3)CC2)cc1 (centres undefined)	/	/	/	0	/	/	/
COC(=O)c1ccccc1C(=O)c1ccc2c(c1)NC(=O)CO2	-1	2	0	-11	2	0	/
O=C(Nc1ccc(S(=O)(=O)Nc2nccs2)cc1)c1cnc(Cl)c(Cl)c1	19*	-2	0	-24	7	-1	0
COc1ccc(N2CCN(C(=O)c3cn(CC4CCCCC4)nn3)CC2)cc1	/	/	/	-2	/	/	/
CCOCC(=O)Nc1cc(Cl)c(OC)cc1OC	0	-6	0	-12	-6	-2	/
Fc1ccccc1/C=N/Nc1ncnc2ccccc12	12*	-8	0	7	4	9	3
C/C(CC(=O)Nc1ccc2c(c1)OCO2)=N\NC(=O)c1ccccc1N	12*	-3	-2	5	7	2	-1
CC(C)N(c1ccccc1)c1ccc(NC(=O)COC(=O)CCN2C(=O)c3cccc([N+](=O)[O-])c3C2=O)cc1	20*	5	2	19	2	1	-1
O=C(Nc1ccc(N2CCCCC2)cc1)c1ccc(F)cc1	11*	-4	-1	1	-2	0	2
Cc1cccc(C(=O)n2c(=S)nc3cc(C)ccn32)c1	3	-8	-4	-6	-9	-1	/
Cc1ccn2c(c1)nc(=S)n2C(=O)c1ccccc1	14*	-4	-4	11	6	/	2
O=c1oc2ccccc2nc1/C=C(O)/C=C/c1ccc(F)cc1	-1	-10	11	16	3	14	/
CC(C)n1c(NCCO)nc2ccccc21	11*	-6	0	-12	-4	0	-1
CCN(CCCNC(=O)C1CCC(=O)N1Cc1ccc(F)cc1)c1cccc(C)c1 (centres undefined)	0	-4	-6	6	-9	0	/
CCOP1(=O)OCC2OC(n3cnc4c(N)ncnc43)C(O)C2O1 (centres undefined)	0	-5	-1	1	3	0	/
NC(=O)N/N=C/c1cn(-c2ccccc2)nc1-c1cccs1	16*	-1	-6	-5	-9	14	3
COCC(=O)N1CCC(Oc2ccc(C(=O)NC(C)c3nc(C)sc3C)cc2)CC1 (centres undefined)	/	/	/	-6	/	/	/
COc1ccccc1N1CCN(C2=Nc3cccc4cccc2c34)CC1	15*	-4	4	11	-10	1	2
SMILES	Wee1 stabilizer	RBBP9 inhibitor	TNF necrop inh	PfM18AAP inh	p97 ATPase inh	zVAD death inh	Wee1 degr conf
COc1ccc(CNCCNC(=O)c2cccs2)c(OC)c1OC	12*	-7	0	-5	1	0	-1
Cc1csc(N/N=C/c2ccc([N+](=O)[O-])cc2)n1	/	/	/	-4	/	/	/
CC(=O)NNC(=S)NC(=O)c1ccc(C)cc1	3	1	-1	21	0	8	/
CCOC(=O)c1c(C)[nH]c(C(=O)N/N=C\c2ccccc2O)c1C	12*	3	-10	-7	3	1	9
Cc1ccc(NC(=O)C2CCN(S(=O)(=O)c3c(C)nn(C)c3C)CC2)c(Cl)c1	/	/	/	0	/	/	/
Cc1csc2cc(-c3cccc([N+](=O)[O-])c3)c(-c3cccc([N+](=O)[O-])c3)c[n+]12	1	-4	2	-1	5	1	/
CC(C(=O)c1c[nH]c(C(=O)N=CN(C)C)c1)c1ncc(C(F)(F)F)cc1Cl (centres undefined)	14*	4	1	0	6	3	2
O=c1cc(CO)[nH]cc1OCc1ccccc1	-2	-3	-1	-2	0	0	/
O=S(=O)(c1ccc2ccccc2c1)n1cccn1	/	/	/	-17	/	/	/
COc1cc(OC)c(NC(=O)/C=C/C(=O)O)cc1Cl	12*	7	1	10	7	2	0
CC1(C)Nc2ccc(O)cc2-c2c1ssc2=S	2	11	-5	15	9	0	/
COc1ccc(NC(=O)CSCC(=O)NCCc2ccccn2)cc1	16*	-11	1	-5	4	2	-1
COc1ccc(C(CNC(=O)CN2C(=O)NC3(CCCC3)C2=O)N(C)C)cc1 (centres undefined)	/	/	/	-14	/	/	/
O=C(Cc1ccc(Cl)cc1)Nc1ccc(S(=O)(=O)Nc2cnc3ccccc3n2)cc1	12*	-10	0	-1	-3	-4	1
ClCc1ncc(-c2ccc(Cl)cc2)o1	-1	0	-3	3	3	0	/
CCCCCCCCNC(=O)CC(NS(=O)(=O)c1ccc(NC(C)=O)cc1)C(C)C (centres undefined)	1	-2	1	0	-1	/	/
Cc1cc(/C=N/NC(=O)COc2cccc3cccnc23)c(C)n1-c1ccc(O)cc1	14*	-7	2	17	10	1	0
C[C@@H](C(O)c1ccccc1)N(C)C(=O)CCc1ccccc1 (some centres undefined)	/	/	/	1	/	/	/
COc1ccc(/C=N/N=C(\N)c2nonc2N)cc1OC	11*	-7	0	0	3	8	0
COc1ccc(CNCCC2(Cc3ccccc3)CC(C)N(C)CC2C)cc1OC (centres undefined)	17*	-7	3	1	0	12	0
N#Cc1ccc(-c2csc(NC3=NCCCCC3)n2)cc1	15*	1	3	-14	1	2	2
